Data set [1] has as its target Ephrin type-A receptor 8 (Homo sapiens) (UniProt P29322). Put plainly: Binding affinity to wild-type human partial length EPHA8 (Q608 to C920 residues) expressed in bacterial expression system assessed as remaining unbound target protein level at 1000 nM by Kinomescan method relative to control.
A short description of data set [2]: Oral bioavailability in Sprague-Dawley rat at 20 mg/kg by LC-MS/MS analysis. Type of data set: ADME, organism-based. The conditions noted are these: in vivo.
Data set [3] concerns the target Mitogen-activated protein kinase kinase kinase kinase 1 (Homo sapiens) (UniProt Q92918). Description: Binding affinity to wild-type human full length HPK1 (M1 to R799 residues) expressed in bacterial expression system assessed as remaining unbound target protein level at 1000 nM by Kinomescan method relative to control. The gist of the method:
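KINOMEscan competition binding profile across a panel of 468 kinases and mutants, with the inhibitor tested at a single concentration of 1 μM. Binding is reported as percent of control, meaning signal relative to a DMSO control.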

For data set [4], the target named is Tyrosine-protein kinase Fer (Homo sapiens) (UniProt P16591). Put plainly: Binding affinity to wild-type human partial length FER (S542 to T822 residues) expressed in bacterial expression system assessed as remaining unbound target protein level at 1000 nM by Kinomescan method relative to control.
Data set [5] addresses Ankyrin repeat and protein kinase domain-containing protein 1 (Homo sapiens) (UniProt Q8NFD2). Put plainly: Binding affinity to wild-type human partial length ANKK1 (M1 to A305 residues) expressed in mammalian expression system assessed as remaining unbound target protein level at 1000 nM by Kinomescan method relative to control. The gist of the method: (§1)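 Profiled in a KINOMEscan binding panel with the inhibitor at a single concentration of 1 μM. Binding to each kinase was read out as percent of control, relative to a DMSO control. Strong binders were defined as those with a percent control value below 1.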

Data set [6] addresses Ribosomal protein S6 kinase alpha-1 (Homo sapiens) (UniProt Q15418). Description: Binding affinity to wild-type human partial length N-terminal RSK1 Kinase domain 1 (M1 to E388 residues) expressed in bacterial expression system assessed as remaining unbound target protein level at 1000 nM by Kinomescan method relative to control.
The target of data set [7] is Ribosomal protein S6 kinase alpha-2 (Homo sapiens) (UniProt Q15349). Put plainly: Binding affinity to wild-type human partial length N-terminal RSK3 kinase domain 1 (M1 to Q385 residues) expressed in bacterial expression system assessed as remaining unbound target protein level at 1000 nM by Kinomescan method relative to control.
Data set [8] has as its target Serine/threonine-protein kinase tousled-like 1 (Homo sapiens) (UniProt Q9UKI8). Description: Binding affinity to wild-type human partial length TLK1 (K447 to A754 residues) expressed in bacterial expression system assessed as remaining unbound target protein level at 1000 nM by Kinomescan method relative to control.
The target in data set [9] is Mitogen-activated protein kinase 14 (Homo sapiens) (UniProt Q16539). Description: Binding affinity to wild-type human full length p38-alpha (M1 to S360 residues) expressed in bacterial expression system assessed as remaining unbound target protein level at 1000 nM by Kinomescan method relative to control. A digest of the protocol: as §1
Data set [10] addresses Homeodomain-interacting protein kinase 1 (Homo sapiens) (UniProt Q86Z02). Put plainly: Binding affinity to wild-type human partial length HIPK1 (M146 to I555 residues) expressed in mammalian expression system assessed as remaining unbound target protein level at 1000 nM by Kinomescan method relative to control.
The target in another data set is CDK8/Cyclin C (Homo sapiens, UniProt P49336). Description: Inhibition of recombinant full length His-tagged human CDK8/CyclinC expressed in baculovirus expression system.
Data set [11] addresses Cyclin-dependent kinase 2 (Homo sapiens) (UniProt P24941). Put plainly: Binding affinity to wild-type human full length CDK2 (M1 to L298 residues) expressed in bacterial expression system assessed as remaining unbound target protein level at 1000 nM by Kinomescan method relative to control. The gist of the method:
(§2)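 Single-point competition binding screen across a panel of 468 kinases and mutants, with the inhibitor at 1 μM. Binding is read out as percent of a DMSO control, and targets below 1 percent control were classed as strong binders.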

Data set [12] relates to Receptor-type tyrosine-protein kinase FLT3 (Homo sapiens), P36888 [UNDEFINED MUTATION]. Put plainly: Binding affinity to human partial length FLT3 ITD/D835V double mutant expressed in bacterial expression system assessed as remaining unbound target protein level at 1000 nM by Kinomescan method relative to control. A digest of the protocol: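 KINOMEscan competition-binding profiling across the panel of 468 kinases and mutants, with inhibitor tested at 1 μM. Binding is expressed as percent of control, with DMSO as the reference control.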

Data set [13] deals with Cyclin-dependent kinase 2 homolog (Plasmodium falciparum (isolate 3D7)) (UniProt P61075). Put plainly: Binding affinity to wild-type Plasmodium falciparum full length PK5 (M1 to N288 residues) expressed in mammalian expression system assessed as remaining unbound target protein level at 1000 nM by Kinomescan method relative to control. The gist of the method: as §2
Data set [14] deals with Serine/threonine-protein kinase MARK2 (Homo sapiens) (UniProt Q7KZI7). Put plainly: Binding affinity to wild-type human partial length MARK2 (M1 to R450 residues) expressed in bacterial expression system assessed as remaining unbound target protein level at 1000 nM by Kinomescan method relative to control.
In data set [15] the target is Bone morphogenetic protein receptor type-2 (Homo sapiens) (UniProt Q13873). Description: Binding affinity to wild-type human partial length BMPR2 (R179 to Q526 residues) expressed in mammalian expression system assessed as remaining unbound target protein level at 1000 nM by Kinomescan method relative to control. A digest of the protocol:
as §1

The target in data set [16] is CDK4/Cyclin D3 (Homo sapiens) (UniProt P11802+P30281). Description: Binding affinity to wild-type human full length CDK4/cyclinD3 (M1 to E303 residues) expressed in mammalian expression system assessed as remaining unbound target protein level at 1000 nM by Kinomescan method relative to control. The gist of the method: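 KINOMEscan competitive binding profile at 1 μM inhibitor. Remaining target binding reported as percent of DMSO control.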

The target in data set [17] is Ephrin type-B receptor 2 (Homo sapiens) (UniProt P29323). Description: Binding affinity to wild-type human partial length EPHB2 (I597 to L902 residues) expressed in bacterial expression system assessed as remaining unbound target protein level at 1000 nM by Kinomescan method relative to control.
Data set [18] has as its target Rhodopsin kinase GRK1 (Homo sapiens) (UniProt Q15835). Description: Binding affinity to wild-type human full length GRK1 (M1 to S563 residues) expressed in mammalian expression system assessed as remaining unbound target protein level at 1000 nM by Kinomescan method relative to control. The gist of the method: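 KINOMEscan competition binding panel run at 1 μM inhibitor; binding reported as percent of DMSO control (remaining target bound versus vehicle).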

Data set [19] concerns the target Ephrin type-A receptor 1 (Homo sapiens) (UniProt P21709). Put plainly: Binding affinity to wild-type human partial length EPHA1 (V588 to I913 residues) expressed in bacterial expression system assessed as remaining unbound target protein level at 1000 nM by Kinomescan method relative to control. The gist of the method: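 KINOMEscan binding panel of 468 kinases/mutants. Inhibitor was tested at a single concentration of 1 μM. Binding is reported as percent of control, defined relative to a DMSO control.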

One may read the bioavailability as dose-corrected exposure relative to a reference, in per cent. By IC50 is commonly meant the point on the concentration scale where inhibition reaches its midpoint.

Chain of Ribosomal protein S6 kinase alpha-1 (Homo sapiens) (Q15418 whole entry, the tested form may be a part): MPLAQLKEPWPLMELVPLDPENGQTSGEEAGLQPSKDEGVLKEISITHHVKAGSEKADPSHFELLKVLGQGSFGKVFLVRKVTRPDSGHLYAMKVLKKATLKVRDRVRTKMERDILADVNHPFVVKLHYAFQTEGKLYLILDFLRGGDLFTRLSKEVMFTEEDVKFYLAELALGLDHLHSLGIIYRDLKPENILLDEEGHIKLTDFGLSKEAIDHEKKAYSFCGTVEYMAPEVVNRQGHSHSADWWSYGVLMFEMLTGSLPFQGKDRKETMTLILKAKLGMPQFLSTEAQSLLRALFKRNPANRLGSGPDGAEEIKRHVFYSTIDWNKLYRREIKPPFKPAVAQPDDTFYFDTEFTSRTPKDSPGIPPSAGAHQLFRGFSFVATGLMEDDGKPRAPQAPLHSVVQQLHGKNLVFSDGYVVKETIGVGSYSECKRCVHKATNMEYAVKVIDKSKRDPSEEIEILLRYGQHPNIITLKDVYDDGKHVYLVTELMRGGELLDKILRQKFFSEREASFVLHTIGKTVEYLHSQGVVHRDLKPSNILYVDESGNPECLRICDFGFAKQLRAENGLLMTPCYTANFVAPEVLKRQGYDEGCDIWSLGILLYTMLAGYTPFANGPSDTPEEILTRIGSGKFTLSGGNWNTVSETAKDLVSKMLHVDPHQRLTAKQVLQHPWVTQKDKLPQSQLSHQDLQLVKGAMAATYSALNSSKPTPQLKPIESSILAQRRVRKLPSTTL
Chain of Homeodomain-interacting protein kinase 1 (Homo sapiens) (Q86Z02 whole entry, looked up, the tested form may be a part): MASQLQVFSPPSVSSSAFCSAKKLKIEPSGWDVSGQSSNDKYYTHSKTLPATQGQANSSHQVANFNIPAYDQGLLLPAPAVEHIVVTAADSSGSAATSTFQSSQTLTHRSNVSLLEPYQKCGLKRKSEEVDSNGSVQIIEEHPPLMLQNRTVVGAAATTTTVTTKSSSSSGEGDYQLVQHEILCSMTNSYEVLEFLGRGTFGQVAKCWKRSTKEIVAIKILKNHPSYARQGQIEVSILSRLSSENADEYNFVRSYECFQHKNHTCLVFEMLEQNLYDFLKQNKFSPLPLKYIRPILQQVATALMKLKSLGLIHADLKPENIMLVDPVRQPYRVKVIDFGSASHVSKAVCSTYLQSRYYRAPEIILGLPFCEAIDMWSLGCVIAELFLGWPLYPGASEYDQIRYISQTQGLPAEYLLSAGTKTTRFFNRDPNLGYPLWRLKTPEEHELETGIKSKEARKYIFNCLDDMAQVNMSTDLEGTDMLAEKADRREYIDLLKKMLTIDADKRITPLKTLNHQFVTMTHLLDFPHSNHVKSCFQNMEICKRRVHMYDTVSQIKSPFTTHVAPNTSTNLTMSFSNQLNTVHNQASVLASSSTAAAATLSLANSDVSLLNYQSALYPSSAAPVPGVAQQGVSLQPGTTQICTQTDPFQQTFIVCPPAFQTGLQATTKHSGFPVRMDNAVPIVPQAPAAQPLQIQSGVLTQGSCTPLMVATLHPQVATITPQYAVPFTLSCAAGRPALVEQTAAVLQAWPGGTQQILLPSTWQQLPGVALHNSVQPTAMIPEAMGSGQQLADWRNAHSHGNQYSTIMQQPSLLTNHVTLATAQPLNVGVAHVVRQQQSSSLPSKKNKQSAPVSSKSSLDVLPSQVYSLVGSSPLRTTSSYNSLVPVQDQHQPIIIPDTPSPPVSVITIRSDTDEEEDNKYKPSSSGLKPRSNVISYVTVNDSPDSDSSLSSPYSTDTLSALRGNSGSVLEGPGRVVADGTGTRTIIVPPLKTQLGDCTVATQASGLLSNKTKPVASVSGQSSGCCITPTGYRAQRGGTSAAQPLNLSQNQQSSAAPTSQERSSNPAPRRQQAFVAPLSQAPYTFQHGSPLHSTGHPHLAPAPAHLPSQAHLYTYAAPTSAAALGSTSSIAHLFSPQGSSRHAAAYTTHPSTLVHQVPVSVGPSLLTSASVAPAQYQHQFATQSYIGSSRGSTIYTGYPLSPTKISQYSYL
Chain of Ephrin type-A receptor 1 (Homo sapiens) (P21709 whole entry, the tested form may be a part): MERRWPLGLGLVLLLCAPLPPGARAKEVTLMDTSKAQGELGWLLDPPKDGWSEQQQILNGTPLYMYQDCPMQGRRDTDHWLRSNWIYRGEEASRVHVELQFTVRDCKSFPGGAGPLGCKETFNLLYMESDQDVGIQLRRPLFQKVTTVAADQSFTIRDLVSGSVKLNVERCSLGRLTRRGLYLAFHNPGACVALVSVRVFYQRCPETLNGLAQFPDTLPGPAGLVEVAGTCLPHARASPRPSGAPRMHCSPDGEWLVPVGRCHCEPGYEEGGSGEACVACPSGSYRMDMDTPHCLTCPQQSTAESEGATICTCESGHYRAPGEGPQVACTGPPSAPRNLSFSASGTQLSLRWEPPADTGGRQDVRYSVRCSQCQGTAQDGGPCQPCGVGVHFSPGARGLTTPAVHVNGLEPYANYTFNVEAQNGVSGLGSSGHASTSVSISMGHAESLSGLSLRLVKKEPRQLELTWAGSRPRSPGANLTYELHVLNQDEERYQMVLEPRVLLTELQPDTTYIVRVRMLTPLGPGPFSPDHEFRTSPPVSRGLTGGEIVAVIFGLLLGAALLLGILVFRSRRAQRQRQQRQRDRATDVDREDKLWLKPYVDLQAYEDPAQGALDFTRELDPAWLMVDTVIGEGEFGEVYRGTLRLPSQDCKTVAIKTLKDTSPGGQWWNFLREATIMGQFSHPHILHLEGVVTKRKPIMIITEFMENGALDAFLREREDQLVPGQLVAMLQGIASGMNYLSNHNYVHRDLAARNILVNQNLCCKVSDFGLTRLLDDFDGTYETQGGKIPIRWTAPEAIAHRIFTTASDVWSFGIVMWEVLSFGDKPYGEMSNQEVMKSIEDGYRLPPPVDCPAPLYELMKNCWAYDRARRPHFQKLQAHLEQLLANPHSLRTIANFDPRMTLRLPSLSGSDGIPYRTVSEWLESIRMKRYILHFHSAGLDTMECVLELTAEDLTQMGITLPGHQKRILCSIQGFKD
Chain of Ankyrin repeat and protein kinase domain-containing protein 1 (Homo sapiens) (Q8NFD2 whole entry, the tested form may be a part): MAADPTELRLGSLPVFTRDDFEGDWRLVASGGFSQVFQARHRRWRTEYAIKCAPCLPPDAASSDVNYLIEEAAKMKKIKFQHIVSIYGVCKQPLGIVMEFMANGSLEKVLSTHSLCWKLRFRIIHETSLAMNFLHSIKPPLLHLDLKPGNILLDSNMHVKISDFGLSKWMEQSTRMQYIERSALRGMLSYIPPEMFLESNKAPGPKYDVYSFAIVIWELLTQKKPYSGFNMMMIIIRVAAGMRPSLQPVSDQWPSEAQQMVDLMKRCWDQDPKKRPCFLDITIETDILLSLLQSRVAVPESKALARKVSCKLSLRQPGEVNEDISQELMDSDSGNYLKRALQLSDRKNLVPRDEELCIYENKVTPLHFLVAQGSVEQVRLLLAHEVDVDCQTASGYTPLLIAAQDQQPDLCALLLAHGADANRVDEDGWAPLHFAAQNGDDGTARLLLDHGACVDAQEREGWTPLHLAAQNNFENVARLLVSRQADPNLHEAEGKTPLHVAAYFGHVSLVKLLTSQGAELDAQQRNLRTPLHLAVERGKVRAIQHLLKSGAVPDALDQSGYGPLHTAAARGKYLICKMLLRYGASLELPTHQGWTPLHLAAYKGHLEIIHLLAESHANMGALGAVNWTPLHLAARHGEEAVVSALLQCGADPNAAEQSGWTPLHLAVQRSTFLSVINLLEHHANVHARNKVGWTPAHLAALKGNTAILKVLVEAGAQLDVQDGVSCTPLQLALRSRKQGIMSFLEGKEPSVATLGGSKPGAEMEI
Chain of Ephrin type-A receptor 8 (Homo sapiens) (P29322 whole entry, the tested form may be a part): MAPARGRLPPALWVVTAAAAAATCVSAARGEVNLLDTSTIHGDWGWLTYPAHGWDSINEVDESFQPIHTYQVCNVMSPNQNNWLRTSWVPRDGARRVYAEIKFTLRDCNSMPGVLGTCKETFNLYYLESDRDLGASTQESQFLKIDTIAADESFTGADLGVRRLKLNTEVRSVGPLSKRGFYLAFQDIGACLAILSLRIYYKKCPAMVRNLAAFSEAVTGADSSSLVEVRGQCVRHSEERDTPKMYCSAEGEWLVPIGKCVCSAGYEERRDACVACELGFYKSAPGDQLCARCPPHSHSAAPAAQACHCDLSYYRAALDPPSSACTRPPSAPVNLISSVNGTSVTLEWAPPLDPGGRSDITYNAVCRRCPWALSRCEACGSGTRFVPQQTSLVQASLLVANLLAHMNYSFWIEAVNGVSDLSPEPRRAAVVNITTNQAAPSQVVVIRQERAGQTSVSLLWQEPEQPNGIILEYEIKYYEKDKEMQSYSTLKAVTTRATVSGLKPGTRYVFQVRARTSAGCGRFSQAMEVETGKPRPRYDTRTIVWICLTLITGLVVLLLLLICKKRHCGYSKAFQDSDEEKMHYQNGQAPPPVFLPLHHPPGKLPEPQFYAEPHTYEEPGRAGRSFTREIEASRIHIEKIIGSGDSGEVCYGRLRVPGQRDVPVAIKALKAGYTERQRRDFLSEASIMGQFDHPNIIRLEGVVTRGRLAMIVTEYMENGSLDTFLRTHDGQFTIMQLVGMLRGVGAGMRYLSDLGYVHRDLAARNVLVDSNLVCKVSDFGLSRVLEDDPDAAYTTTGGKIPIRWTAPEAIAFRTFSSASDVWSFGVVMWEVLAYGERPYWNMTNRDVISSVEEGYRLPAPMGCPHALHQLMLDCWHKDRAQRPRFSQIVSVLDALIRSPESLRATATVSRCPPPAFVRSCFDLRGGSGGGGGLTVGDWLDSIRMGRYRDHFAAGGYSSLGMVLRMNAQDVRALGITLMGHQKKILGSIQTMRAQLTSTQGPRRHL
Chain of Cyclin-dependent kinase 2 homolog (Plasmodium falciparum (isolate 3D7)) (P61075 whole entry, the tested form may be a part): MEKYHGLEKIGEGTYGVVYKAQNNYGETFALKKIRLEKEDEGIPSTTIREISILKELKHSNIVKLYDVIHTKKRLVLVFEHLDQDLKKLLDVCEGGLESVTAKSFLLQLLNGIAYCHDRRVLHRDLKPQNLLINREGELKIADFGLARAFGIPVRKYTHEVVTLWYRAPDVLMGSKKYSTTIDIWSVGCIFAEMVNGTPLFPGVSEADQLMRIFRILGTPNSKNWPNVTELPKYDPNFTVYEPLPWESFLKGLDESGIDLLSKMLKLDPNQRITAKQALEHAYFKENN

For the compound `COCCN[C@H]1CC[C@H](Nc2cc(-c3csc(NCC4(C#N)CCOCC4)n3)c(Cl)cn2)CC1`, the Activity in data set [1] worked out at 92%; in data set [3], 95%; in [4], 88%; in data set [5], 100%; in [6], 94%; in [7], 90%. Further, the Activity in [8] came out at 81%; in data set [9], 98%; in data set [10] it was 60%; in data set [11] it was 100%; in data set [12] it was 65%; in [13], 100%. In addition, the Activity in data set [14] is 100%; in [15], 100%; in data set [16] it was 72%; in data set [17] it was 82%; in [18], 84%; in data set [19], 39%. The compound also came in with a bioavailability in data set [2] of 45.1%. For the same compound, the IC50 on CDK8/Cyclin C was over 10 µM.
